Measured values as given in ChEMBL document CHEMBL3414472, “Synthesis, SAR, and series evolution of novel oxadiazole-containing 5-lipoxygenase activating protein inhibitors: discovery of 2-[4-(3-{(r)-1-[4-(2-amino-pyrimidin-5-yl)-phenyl]-1-cyclopropyl-ethyl}-[1,2,4]oxadiazol-5-yl)-pyrazol-1-yl]-N,N-dimethyl-acetamide (BI 665915)” (J Med Chem, 2015).

Experiments:
Cynomolgus monkey = test: Clearance in cynomolgus monkey at 1 mg/kg, iv and 10 mg/kg, po relative to hepatic blood flow; format: ADME, organism-based, Macaca fascicularis, Liver; settings: in vivo
How it was run: (§1)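 iv 1 mg/kg in 70 % PEG; po 10 mg/kg as suspension in 0.5 % methyl cellulose/0.015 % Tween. Blood sampled at 11 timepoints (0, 5, 15, 30 min, 1, 2, 4, 6, 8, 12, 24 h) per dose; mean of n = 3. Clearance expressed as percent of hepatic blood flow.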

[1] = Volume of distribution at steady state in cynomolgus monkey at 1 mg/kg, iv and 10 mg/kg, po; format: ADME, organism-based, Macaca fascicularis; settings: in vivo, read-out: Vdss; how it was run: as §1
[2] = Plasma concentration in C57BL/6 mouse at 30 mg/kg, po after 2 hrs; format: ADME, organism-based; set-up: dose 30 mg/kg, route oral
Cytochrome P450 3A4 = Cytochrome P450 3A4 (Homo sapiens, UniProt P08684); test: Inhibition of CYP3A4 in human liver microsomes using midazolam as substrate preincubated for 10 mins followed by NADPH addition measured after 6 mins; format: ADME
How it was run: (§2)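 Human liver microsomes (0.05 mg/mL protein) with cocktail substrates: 4 µM diclofenac (2C9), 3 µM dextromethorphan (2D6), 2.5 µM midazolam (3A4). Compound in 0.1 M potassium phosphate pH 7.4 preincubated 10 min at 37 °C; NADPH added, reaction 6 min at 37 °C.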

[3] = biological target: Leukotriene B4 receptor 1 (Homo sapiens) (UniProt Q15722); test: Inhibition of BLT1 (unknown origin) at 10 uM relative to control
[4] = Clearance in human hepatocytes at 1 uM measured over 6 hrs by LC/MS analysis relative to hepatic blood flow; format: ADME, cell-based, Liver, Hepatocyte; settings: read-out: CLH
How it was run: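 Cryopreserved human hepatocytes (1 million cells/mL) incubated with compound (1 µM) at 37 °C; compound remaining measured by LC/MS over duplicate 6-timepoint curves (0 to 6 h). The slope is taken from ln % remaining versus time. Clearance is expressed as percent of hepatic blood flow.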

[5] = Plasma concentration in C57BL/6 mouse at 3 mg/kg, po after 2 hrs; format: ADME, organism-based; set-up: dose 3 mg/kg, route oral
[6] = Plasma concentration in C57BL/6 mouse at 10 mg/kg, po after 2 hrs; format: ADME, organism-based; set-up: dose 10 mg/kg, route oral
Cytochrome P450 2D6 = Cytochrome P450 2D6 (Homo sapiens, UniProt P10635); test: Inhibition of CYP2D6 in human liver microsomes using dextromethorphan as substrate preincubated for 10 mins followed by NADPH addition measured after 6 mins; format: ADME; how it was run: as §2
CYP3A4 = CYP3A4 (Homo sapiens, UniProt P08684); test: Induction of CYP3A4 in human hepatocytes using midazolam as substrate assessed as formation of 1'-hydroxymidazolam up to 30 uM preincubated for 48 hrs followed by substrate addition measured up to 120 mins relative to control; format: ADME, cell-based, Hepatocyte; settings: probe midazolam, read-out: FC
How it was run: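 Freshly plated, sandwich-cultured, single-donor human hepatocytes were exposed to compound or rifampicin (25 µM) for 48 h, with medium and dosing agent renewed every 24 h. The linear slope of 1'-hydroxymidazolam formation over time (to 120 min) was determined. Fold induction is the compound slope divided by the solvent control slope.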

[7] = Mean residence time in cynomolgus monkey at 1 mg/kg, iv; format: ADME, organism-based, Macaca fascicularis; set-up: dose 1 mg/kg, route intravenous; settings: in vivo; how it was run: as §1
Mus musculus = test: In vivo inhibition of FLAP in C57BL/6 mouse assessed as LTB4 production in calcimycin-stimulated whole blood at 30 mg/kg, po after 2 hrs by ELISA (reference value: 100 +/- 13.3%); format: functional; set-up: scale not given: the % may be the effect or the level left
[8] = Volume of distribution at steady state in rat at 1 mg/kg, iv and 10 mg/kg, po; format: ADME, organism-based; settings: in vivo, read-out: Vdss; how it was run: as §1
[9] = biological target: T1, Polyunsaturated fatty acid 5-lipoxygenase (Homo sapiens) (UniProt P09917); test: Inhibition of 5-LO (unknown origin) at 10 uM relative to control
T1 sequence (whole entry): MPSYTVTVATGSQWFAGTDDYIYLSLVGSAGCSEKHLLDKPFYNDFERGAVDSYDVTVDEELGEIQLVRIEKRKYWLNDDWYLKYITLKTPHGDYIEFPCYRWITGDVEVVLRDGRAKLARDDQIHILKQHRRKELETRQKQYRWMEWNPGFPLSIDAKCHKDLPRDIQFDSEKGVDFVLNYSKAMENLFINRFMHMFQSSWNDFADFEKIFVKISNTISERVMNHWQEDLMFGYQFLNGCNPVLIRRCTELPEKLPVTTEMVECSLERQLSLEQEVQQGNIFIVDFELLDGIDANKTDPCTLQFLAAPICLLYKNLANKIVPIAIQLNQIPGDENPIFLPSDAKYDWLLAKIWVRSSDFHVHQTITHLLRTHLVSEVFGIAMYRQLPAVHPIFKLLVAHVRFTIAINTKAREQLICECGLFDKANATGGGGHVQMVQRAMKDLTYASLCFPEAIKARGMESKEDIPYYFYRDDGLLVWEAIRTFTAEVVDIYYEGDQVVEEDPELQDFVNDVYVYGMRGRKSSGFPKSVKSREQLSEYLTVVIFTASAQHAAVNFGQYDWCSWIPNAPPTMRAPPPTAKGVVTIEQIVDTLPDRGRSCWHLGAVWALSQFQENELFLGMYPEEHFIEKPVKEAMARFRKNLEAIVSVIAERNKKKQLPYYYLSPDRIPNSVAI

[10] = Volume of distribution at steady state in dog at 1 mg/kg, iv and 10 mg/kg, po; format: ADME, organism-based, Canis lupus familiaris; settings: in vivo, read-out: Vdss; how it was run: as §1
[11] = biological target: T2, Arachidonate 5-lipoxygenase-activating protein (Homo sapiens, UniProt P20292); test: Inhibition of FLAP in calcimycin-stimulated human whole blood assessed as inhibition of LTB4 synthesis preincubated for 15 mins followed by calcimycin stimulation measured after 30 mins
T2 sequence (P20292 whole entry): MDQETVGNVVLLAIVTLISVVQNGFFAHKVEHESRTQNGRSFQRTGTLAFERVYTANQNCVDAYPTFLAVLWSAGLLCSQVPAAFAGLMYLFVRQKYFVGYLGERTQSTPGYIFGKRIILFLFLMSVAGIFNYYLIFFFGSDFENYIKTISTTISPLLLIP
How it was run: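 Heparinized human volunteer blood preincubated with compound 15 min at 37 °C, 5 % CO2; calcimycin 100 µM final, 30 min at 37 °C; spun 2000 rpm 5 min at 4 °C. Supernatant LTB4 measured by HTRF competition (LTB4-XL665 plus anti-LTB4 cryptate, 2 h room temperature). Geometric mean (n ≥ 3) of duplicate 10-point curves.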

Sequence of Leukotriene B4 receptor 1 (Homo sapiens) (Q15722 whole entry): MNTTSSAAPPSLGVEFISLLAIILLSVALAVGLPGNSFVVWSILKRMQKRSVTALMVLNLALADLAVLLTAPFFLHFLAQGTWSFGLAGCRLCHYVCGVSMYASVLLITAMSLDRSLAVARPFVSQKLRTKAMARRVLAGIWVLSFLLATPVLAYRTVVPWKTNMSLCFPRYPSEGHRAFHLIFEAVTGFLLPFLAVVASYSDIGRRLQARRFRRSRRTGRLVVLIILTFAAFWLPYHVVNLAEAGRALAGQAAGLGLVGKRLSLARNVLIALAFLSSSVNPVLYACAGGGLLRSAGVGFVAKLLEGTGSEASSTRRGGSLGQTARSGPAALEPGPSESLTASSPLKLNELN
Sequence of Cytochrome P450 3A4 (P08684 whole entry): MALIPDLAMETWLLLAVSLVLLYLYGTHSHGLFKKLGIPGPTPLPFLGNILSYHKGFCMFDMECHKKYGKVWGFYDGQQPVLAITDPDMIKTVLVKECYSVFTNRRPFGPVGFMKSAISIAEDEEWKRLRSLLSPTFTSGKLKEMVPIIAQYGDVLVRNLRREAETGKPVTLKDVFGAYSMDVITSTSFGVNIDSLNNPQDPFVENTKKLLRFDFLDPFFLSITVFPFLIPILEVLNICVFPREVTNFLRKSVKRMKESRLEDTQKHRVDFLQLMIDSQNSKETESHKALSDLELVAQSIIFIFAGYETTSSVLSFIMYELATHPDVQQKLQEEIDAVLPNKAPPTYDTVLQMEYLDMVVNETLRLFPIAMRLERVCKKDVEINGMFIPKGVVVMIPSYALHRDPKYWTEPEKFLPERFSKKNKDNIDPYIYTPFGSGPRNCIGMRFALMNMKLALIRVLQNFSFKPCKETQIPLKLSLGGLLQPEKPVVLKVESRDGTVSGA
Sequence of CYP3A4 (P08684 whole entry): as above
Sequence of Cytochrome P450 2D6 (P10635 whole entry): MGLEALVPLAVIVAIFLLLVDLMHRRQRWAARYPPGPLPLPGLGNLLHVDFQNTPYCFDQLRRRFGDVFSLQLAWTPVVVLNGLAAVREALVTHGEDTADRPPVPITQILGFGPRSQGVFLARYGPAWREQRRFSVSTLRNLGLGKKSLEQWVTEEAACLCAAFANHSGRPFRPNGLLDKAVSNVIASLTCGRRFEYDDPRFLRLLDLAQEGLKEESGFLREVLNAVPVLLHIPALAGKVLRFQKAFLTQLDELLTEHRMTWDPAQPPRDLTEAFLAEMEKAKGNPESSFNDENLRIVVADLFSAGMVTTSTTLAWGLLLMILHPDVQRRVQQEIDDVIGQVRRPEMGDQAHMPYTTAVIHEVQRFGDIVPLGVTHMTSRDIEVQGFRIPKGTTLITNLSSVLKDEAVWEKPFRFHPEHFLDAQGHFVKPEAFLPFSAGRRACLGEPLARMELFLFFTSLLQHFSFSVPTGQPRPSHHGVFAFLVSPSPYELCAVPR

- CL (Cynomolgus monkey): 3.6%
- Vd [1]: 0.5 L/kg
- concentration at 2 h [2]: 20.7 µM
- IC50 (Cytochrome P450 3A4): > 30 µM
- inhibition [3]: < 50%
- hepatic extraction ratio at 6 h, 1 µM [4]: 0.41
- concentration at 2 h [5]: 3.7 µM
- concentration at 2 h [6]: 14.8 µM
- IC50 (Cytochrome P450 2D6): > 30 µM
- fold induction at 2 h (CYP3A4): 2
- MRT [7]: 4.8 h
- Vd [8]: 0.9 L/kg
- inhibition [9]: < 50%
- Vd [10]: 1.2 L/kg
- IC50 [11]: 0.045 µM
SMILES: CN(C)C(=O)Cn1cc(-c2nc([C@@](C)(c3ccc(-c4cnc(N)nc4)cc3)C3CC3)no2)cn1 [BI 665915]
- Activity (Mus musculus): 22.2%
